Drawing on ChEMBL document CHEMBL1153481, “Chromane derivatives of small aromatic molecules: Chemoenzymatic synthesis and growth inhibitory activity on human tumor cell line LoVo WT” (Bioorg Med Chem, 2009), this text covers Activity and IC50 for four compounds.

Activity calls are given as the source filed them. No cut-off for these calls is given here.

Common to all, as to format: functional, cell-based
Assay [1] has as its system LoVo. The experiment in a line: Induction of apoptosis in human wild type LoVo cells assessed as increase in hyplodiploid cells after 24 hrs by flow cytometry. The essentials:
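Apoptosis measured in LoVo WT cells after 24 h exposure as the percentage of hypodiploid cells (loss of fragmented DNA), determined by flow cytometry.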
Background: Flow cytometry measures light scatter and fluorescence of single cells or particles in a stream.

Assay [2] concerns LoVo. The experiment in a line: Cytotoxicity against human wild type LoVo cells after 24 hrs by MTS assay. The essentials: (§1)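 LoVo WT human colon adenocarcinoma cells grown in D-MEM F12 with 10% FBS, penicillin/streptomycin, 37 °C, 5% CO2. Seeded 1 × 10^4 cells/well, medium replaced after 1 day with exposure medium containing test agents (0.1–300 µM; DMSO 0.3% or less). After 1–3 day exposure, MTS/PMS added for 2 h at 37 °C; formazan absorbance read at 490 nm. Viability expressed relative to DMSO-only controls.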
(In general: Tetrazolium assays rely on reduction of a dye to a coloured formazan, in cell work by metabolically active cells.)

In assay [3] the test system is LoVo. The experiment in a line: Cytotoxicity against human wild type LoVo cells after 48 hrs by MTS assay. The essentials: as §1
Assay [4] has as its system LoVo. The experiment in a line: Cytotoxicity against human wild type LoVo cells at 100 uM after 24 hrs by MTS assay. The essentials: as §1

Take `CC1(C)CCc2c(ccc3cc(O)ccc23)O1`: the result in assay [1] was Active. In addition, the figures for the IC50 in assay [2] and in assay [3] were 34.5 µM and 27.4 µM, respectively.
For `CC1(C)CCc2c(ccc3c4c(ccc23)OC(C)(C)CC4)O1`, in that order: “inactive”, 258 µM and 395 µM.
As for `CC1(C)CCc2cc(CCO)ccc2O1`, the result in assay [4] was inactive.
Turning to `Oc1ccc2cc(O)ccc2c1`, in assay [1], the outcome was inactive.
